The values below come from ChEMBL document CHEMBL5030534, “Discovery of Novel Anti-Breast-Cancer Inhibitors by Synergistically Antagonizing Microtubule Polymerization and Aryl Hydrocarbon Receptor Expression” (J Med Chem, 2021).

One series deals with L02. In words: Antiproliferative activity against human L-O2 cells assessed as reduction in cell viability incubated for 48 hrs by MTT assay. The class given is cell-based. To be noted: L02, 48 h. An outline of the steps:
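Cells seeded at 5 × 10³ per well, incubated overnight, then exposed to a range of compound concentrations for 48 h. MTT added for 4 h, medium replaced with DMSO, absorbance read at 570 nm. MCF-7, L-O2 grown in DMEM; MCF-10A, MCF-7/ADR in RPMI 1640. Three independent runs.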

For series [1], the target named is T1, Tubulin (Homo sapiens) (UniProt P68371+Q9H4B7+P0DPH7+P68366+Q13509+Q71U36+P04350+Q3ZCM7+P07437+P68363+Q9BQE3+Q6PEY2+Q13885+Q9BVA1+Q9BUF5). In words: Induction of microtubule damage in human MCF7 cells incubated for 48 hrs by DAPI staining based immunofluorescence assay. The format is cell-based. As to conditions: dose 0.5-4 nM. A digest of the protocol: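 Blocked with goat serum for 20 min, probed with anti-β-tubulin for 2 h, fluorescent secondary antibody and DAPI nuclear stain, imaged by laser confocal microscopy.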

For series [2], the target named is T1, Tubulin (Homo sapiens). As to the kind of experiment: Induction of microtubule depolymerization in human MCF7 cells at 10 uM measured every 5 mins for 60 mins by spectrophotometric method. The format is cell-based. An outline of the steps:
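Purified tubulin at 2 mg/mL in PEM buffer preincubated on ice with compound or DMSO. PEG added to a final 3 mg/mL, then polymerization followed at 37 °C by absorbance at 350 nm every 5 min for 60 min.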

Series [3] deals with MCF7. As to the kind of experiment: Induction of apoptosis in human MCF7 cells assessed as viable cells at 0.5 nM measured after 24 hrs by Annexin V-FITC and PI staining based flow cytometry assay (reference value: 96.8%). As to conditions: read-out: Activity. The class given is functional. For orientation: A flow cytometer gives signals particle by particle.
The subject of series [4] is MCF7. As to the kind of experiment: Induction of apoptosis in human MCF7 cells assessed as increase in Bad protein expression at 1 to 4 nM. As to conditions: dose 1-4 nM. The format is functional, cell-based. A digest of the protocol:
(§1)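 MCF-7 seeded 4 × 10⁵ per well for 24 h, then DMSO or compound at 1, 2, 4 nM for 24 h. Lysates protein-normalized to 3 mg/mL by BCA, resolved on 4–20% SDS-PAGE and immunoblotted. Bands quantified relative to β-actin (cell-cycle proteins) or GAPDH (apoptosis proteins); n = 3.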

In series [5] the test system is MCF7. In words: Induction of apoptosis in human MCF7 cells assessed as increase in cleaved Caspase-9 protein expression at 1 to 4 nM. The class given is functional, cell-based. To be noted: dose 1-4 nM. An outline of the steps:
as §1

The subject of series [6] is MCF7. As to the kind of experiment: Induction of apoptosis in human MCF7 cells assessed as increase in cleaved Caspase-3 protein expression at 1 to 4 nM. The class given is functional, cell-based. To be noted: dose 1-4 nM. A digest of the protocol:
as §1

Series [7] deals with MCF7. As to the kind of experiment: Induction of apoptosis in human MCF7 cells assessed as increase in PARP protein expression at 1 to 4 nM. To be noted: dose 1-4 nM. The class given is functional, cell-based. An outline of the steps: as §1
In series [8] the test system is MCF7. As to the kind of experiment: Induction of mitochondrial membrane potential loss in human MCF7 cells at 0.5 nM measured after 24 hrs by JC-1 staining based flow cytometry analysis (reference value: 3.01%). The class given is functional.
In series [9] the test system is MCF7. In words: Antitumor activity against human MCF7 cells xenografted in BALB/c nude mouse assessed as decrease in tumor weight at 1 mg/kg, iv administered every 2 days for 21 days and measured every 2 days. The class given is functional. The arrangement: scale not given: the % may be the effect or the level left. To be noted: time 21 day. An outline of the steps:
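MCF-7 cells (6 × 10⁶) injected subcutaneously into right flank of BALB/c nude mice; after 7 days animals randomized, eight per group. Dosing iv every 2 days for 21 days, vehicle 10% DMSO/5% Tween 80/85% saline. Tumor size and body weight recorded every 2 days; tumors excised and weighed at sacrifice.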
(A xenograft is tissue or cells of one species grown in another, often human tumour cells in immunodeficient mice.)

A short description of series [10]: Toxicity in BALB/c mouse xenografted with human MCF7 cells assessed as change in body weight at 0.5 to 1 mg/kg, iv administered every 2 days for 21 days. The class given is organism-based. To be noted: in vivo, 504 h, dose 0.5-1 mg/kg, time 21 day. A digest of the protocol:
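Nude mice given 6 × 10⁶ MCF-7 cells subcutaneously on right flank; after 7 days randomized, eight per group. iv dosing every 2 days at 0.5 or 1 mg/kg; vehicle 10% DMSO/5% Tween 80/85% saline; paclitaxel 10 mg/kg and CA-4 20 mg/kg references. Body weight every 2 days; killed after 21 days; organs fixed, paraffin-sectioned, H&E stained.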

The target of another series is T2, Cytochrome P450 1A1 (Homo sapiens, UniProt P04798).
T2 sequence (P04798 whole entry): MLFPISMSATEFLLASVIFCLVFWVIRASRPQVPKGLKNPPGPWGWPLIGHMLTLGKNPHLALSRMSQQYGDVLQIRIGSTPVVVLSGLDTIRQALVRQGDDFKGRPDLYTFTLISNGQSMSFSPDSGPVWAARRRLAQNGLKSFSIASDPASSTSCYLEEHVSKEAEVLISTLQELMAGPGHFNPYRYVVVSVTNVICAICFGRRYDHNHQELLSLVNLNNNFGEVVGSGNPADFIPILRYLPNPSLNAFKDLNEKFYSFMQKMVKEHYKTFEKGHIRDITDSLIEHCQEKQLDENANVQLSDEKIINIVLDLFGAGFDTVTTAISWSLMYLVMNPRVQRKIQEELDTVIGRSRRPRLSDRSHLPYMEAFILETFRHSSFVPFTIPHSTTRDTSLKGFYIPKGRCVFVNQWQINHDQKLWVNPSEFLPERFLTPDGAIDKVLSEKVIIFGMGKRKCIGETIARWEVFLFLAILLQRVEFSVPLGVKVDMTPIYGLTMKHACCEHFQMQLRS
As to the kind of experiment: Inhibition of CYP1A1 signalling in human MCF7 cells assessed as reduction in CYP1A1 level incubated for 24 hrs by Western blot analysis. As to conditions: mcf7, 24 h, at 1 to 4 nM, dose 1-4 nM. The format is ADME, cell-based. An outline of the steps:
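MCF-7 cells seeded 4 × 10⁵ per well, grown 24 h, then exposed to DMSO or 1, 2, 4 nM for 24 h; BAY 2416964 served as AhR antagonist reference. Lysates adjusted to 3 mg/mL protein by BCA, resolved on 4−20% SDS-PAGE, immunoblotted; AhR and CYP1A1 bands normalized to GAPDH. Three independent runs.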
Background: A western blot detects proteins with antibodies after separation by electrophoresis.

Series [11] has as its system MCF7. In words: Induction of apoptosis in human MCF7 cells assessed as necrotic cells at 0.5 nM measured after 24 hrs by Annexin V-FITC and PI staining based flow cytometry assay (reference value: 0.28%). The class given is functional.
Series [12] has as its system MCF7. In words: Induction of apoptosis in human MCF7 cells assessed as early apoptotic cells at 1 nM measured after 24 hrs by Annexin V-FITC and PI staining based flow cytometry assay (reference value: 0.90%). The format is functional.
Series [13] has as its system MCF7. In words: Induction of apoptosis in human MCF7 cells assessed as necrotic cells at 1 nM measured after 24 hrs by Annexin V-FITC and PI staining based flow cytometry assay (reference value: 0.28%). The format is functional.
Series [14] concerns MCF7. As to the kind of experiment: Antiproliferative activity against human MCF7 cells assessed as cell growth inhibition at 2 nM in presence of DMBA. The class given is functional, cell-based.
Series [15] deals with MCF7. As to the kind of experiment: Induction of apoptosis in human MCF7 cells assessed as early apoptotic cells at 2 nM measured after 24 hrs in presence of DMBA by Annexin V-FITC and PI staining based flow cytometry assay (reference value: 1%). The class given is functional.
Series [16] has as its system MCF7. As to the kind of experiment: Induction of apoptosis in human MCF7 cells assessed as necrotic cells at 2 nM measured after 24 hrs in presence of DMBA by Annexin V-FITC and PI staining based flow cytometry assay (reference value: 0.9%). The class given is functional.
Series [17] relates to MCF7. As to the kind of experiment: Induction of apoptosis in human MCF7 cells assessed as late apoptotic cells at 2 nM measured after 24 hrs by Annexin V-FITC and PI staining based flow cytometry assay (reference value: 1.5%). The class given is functional.

Activity calls are given as the source filed them. The calls are words filed in the database; no cut-off is given here.

As for `Cc1nc(N(C)c2ccc3c(c2)cc(C)n3C)c2ccccc2n1`, the IC50 in the series on L02 came out at 4.6 nM. Also, the Activity result was “Dose-Dependent Effect” on Tubulin (Homo sapiens) [1]; 6.49% in the series with MCF7 [8]; 81.1% in the series on MCF7 [9]; “Non-Toxic” in series [10]; 0.52% in the series with MCF7 [11]; 6.63% in the series on MCF7 [12]. Moreover, the Activity in the series with MCF7 [13] came out at 3.27%; with MCF7 [15], 5%; in the series with MCF7 [16], 5.6%; in the series with MCF7 [17], 44.7%. Further, the outcome on Tubulin (Homo sapiens) [2], in the series on MCF7 [4], in the series with MCF7 [5], in the series with MCF7 [6], in the series on MCF7 [7] and in the series with MCF7 [14] was Active. Moreover, the viability at 0.0005 µM with MCF7 [3] came out at 95%. In addition, the “inhibition (INH)” value at Cytochrome P450 1A1 was “Dose-Dependent Effect”.

A word on the IC50: it is the midpoint of a concentration-inhibition curve.
